30 compounds from ChEMBL document CHEMBL1764968, “Structural simplification of bioactive natural products with multicomponent synthesis. 3. Fused uracil-containing heterocycles as novel topoisomerase-targeting agents” (2011) can be followed below.

One assay has as its system LoVo. The assay can be described thus: Cytotoxicity against human LoVo cells after 72 hrs by MTT assay. It is filed as functional. The procedure, abridged: (§1)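 Cells plated 24 h in 96-well plates at 10,000–40,000 cells/mL depending on line. U373 grown in MEM, other lines in RPMI, both with 5% heat-inactivated FCS. Cells exposed to compounds (or none, control) for 72 h. MTT reduction to formazan read at 570 nm against 630 nm reference. Sextuplicate per condition.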

Another assay relates to PC-3. The assay can be described thus: Cytotoxicity against human PC3 cells after 72 hrs by MTT assay. It is filed as functional. The settings on record: PC-3, 72 h. The method in brief: as §1
In another assay the test system is Jurkat. Description: Cytotoxicity against human Jurkat cells after 72 hrs by MTT assay. It is filed as functional. The method in brief:
as §1

In another assay the test system is A549. The assay can be described thus: Cytotoxicity against human A549 cells after 72 hrs by MTT assay. It is filed as functional. The settings on record: A549, 72 h. The procedure, abridged:
as §1

Another assay concerns SK-MEL. The assay can be described thus: Cytotoxicity against human SK-MEL cells after 72 hrs by MTT assay. Type of assay: functional. The procedure, abridged:
as §1

The next assay deals with HeLa. Description: Cytotoxicity against human HeLa cells after 72 hrs by MTT assay. It is filed as functional. The method in brief: as §1
In the next assay the test system is MCF7. Description: Cytotoxicity against human MCF7 cells after 72 hrs by MTT assay. Type of assay: functional. The settings on record: MCF7, 72 h. The procedure, abridged:
as §1

A short description of assay [1]: Cytotoxicity against human U373 cells after 72 hrs by MTT assay. It is filed as functional, U-373MG ATCC. The settings on record: U373 MG. The procedure, abridged: as §1

For `COc1ccc(-c2c3c(nc4[nH]c(=O)[nH]c(=O)c24)-c2ccccc2C3=O)cc1`, the concentration for 50% growth inhibition (GI50) is 870 nM in the assay with LoVo; 880 nM with PC-3; 960 nM in the assay on Jurkat; more than 10000 nM in the assay on A549; 4700 nM in the assay on SK-MEL; 5500 nM with HeLa. Besides, the concentration for 50% growth inhibition (GI50) (with MCF7; in assay [1]) was 2400 nM throughout.
`O=C1c2ccccc2-c2nc3[nH]c(=O)[nH]c(=O)c3c(-c3ccc(Cl)c(Cl)c3)c21`: the 50% growth inhibitory concentration (GI50) in the assay on LoVo was 70 nM; with PC-3, more than 10000 nM; with Jurkat, 230 nM; with A549, 120 nM; in the assay with SK-MEL, 80 nM; in the assay with HeLa it was 350 nM. Moreover, the figures for the GI50 (in the assay on MCF7; in assay [1]) were 740 nM and 80 nM, respectively.
As to `O=C1C2=C(Nc3[nH]c(=O)[nH]c(=O)c3C2c2ccc(F)cc2)c2ccccc21` (stereo unspecified), the GI50 is 4600 nM in the assay with LoVo; 4000 nM in the assay on PC-3; more than 10000 nM in the assay on Jurkat; more than 10000 nM in the assay on A549; 10000 nM with SK-MEL; more than 10000 nM with HeLa. Besides, the concentration for 50% growth inhibition (GI50) in the assay with MCF7 was more than 10000 nM; in assay [1] it was 5600 nM.
`COc1ccc(-c2c3c(nc4[nH]c(=O)[nH]c(=O)c24)-c2ccccc2C3=O)cc1OC`: the GI50 with LoVo was 440 nM; in the assay with PC-3 it was more than 10000 nM; in the assay on Jurkat, 220 nM; with A549 it was 830 nM; in the assay with SK-MEL, 470 nM; in the assay with HeLa, 530 nM. In addition, the GI50 in the assay on MCF7 was 750 nM; in assay [1], 600 nM.
As to `CC[C@@]1(O)C(=O)OCc2c1cc1n(c2=O)Cc2cc3ccccc3nc2-1` [CAMPTOTHECIN], the GI50 in the assay on LoVo is 8 nM; in the assay with PC-3 it was 480 nM; in the assay with Jurkat, 90 nM; in the assay with A549 it was 200 nM; in the assay on SK-MEL it was 47 nM; in the assay on HeLa, 1300 nM. Also, the GI50 with MCF7 turned out to be 6000 nM; in assay [1] it was 33 nM.
As for `CCOc1ccc(C2C3=C(Nc4[nH]c(=O)[nH]c(=O)c42)c2ccccc2C3=O)cc1` (stereo unspecified), the concentration for 50% growth inhibition (GI50) in the assay on Jurkat came out at 910 nM; in the assay with A549, 5800 nM; in the assay on HeLa it was 7400 nM; in the assay with MCF7, 6600 nM.
The corresponding values for `O=C1c2ccccc2-c2nc3[nH]c(=O)[nH]c(=O)c3c(-c3ccc(OC(F)(F)F)cc3)c21` are 950 nM, 8000 nM, 5800 nM and 6600 nM.
Turning to `O=C1C2=C(Nc3[nH]c(=O)[nH]c(=O)c3C2c2ccnc3ccccc23)c2ccccc21` (stereo unspecified), the GI50 with Jurkat is 8200 nM; in the assay with A549, 8600 nM; in the assay on HeLa, 5600 nM; in the assay on MCF7, 9400 nM.
As for `COc1ccc(-c2c3c(nc4[nH]c(=O)[nH]c(=O)c24)-c2ccccc2C3=O)c(OC)c1OC`, the GI50 in the assay on LoVo was determined as 350 nM; in the assay on PC-3 it was 900 nM; with Jurkat, 470 nM; in the assay with A549 it was 260 nM; in the assay on SK-MEL it was 430 nM; with HeLa, 310 nM. For the same compound, the concentration for 50% growth inhibition (GI50) was 470 nM in the assay on MCF7 and 360 nM in assay [1].
In the case of `O=C1C2=C(Nc3[nH]c(=O)[nH]c(=O)c3C2c2ccc(F)c(Br)c2)c2ccccc21` (stereo unspecified), the GI50 in the assay with Jurkat turned out to be 990 nM; in the assay with A549, 5600 nM; with HeLa, 5400 nM; in the assay with MCF7 it was 5500 nM.
For `COc1ccc(C2C3=C(Nc4[nH]c(=O)[nH]c(=O)c42)c2ccccc2C3=O)c(OC)c1OC` (stereo unspecified), the GI50 in the assay on LoVo is 220 nM; in the assay on PC-3, more than 10000 nM; in the assay on Jurkat, 490 nM; in the assay with A549, 540 nM; with SK-MEL, 400 nM; in the assay on HeLa, 350 nM. Also, the GI50 is 480 nM in the assay on MCF7 and 260 nM in assay [1].
Consider `CCOc1ccc(-c2c3c(nc4[nH]c(=O)[nH]c(=O)c24)-c2ccccc2C3=O)cc1`, for which the GI50 came to 760 nM in the assay with Jurkat, 6000 nM in the assay on A549, 5300 nM with HeLa and 5600 nM in the assay on MCF7.
Take `COc1cc(-c2c3c(nc4[nH]c(=O)[nH]c(=O)c24)-c2ccccc2C3=O)cc(Br)c1OC`: the GI50 with LoVo was 350 nM; with PC-3 it was more than 10000 nM; with Jurkat, 170 nM; in the assay with A549, 310 nM; in the assay on SK-MEL it was 470 nM; in the assay with HeLa, 340 nM. The values for the GI50 (in the assay on MCF7; in assay [1]) were 950 nM and 600 nM, respectively.
For `COc1ccc(C2C3=C(Nc4[nH]c(=O)[nH]c(=O)c42)c2ccccc2C3=O)cc1OC` (stereo unspecified), the GI50 was 800 nM in the assay on LoVo; more than 10000 nM with PC-3; 400 nM in the assay on Jurkat; 4800 nM with A549; 860 nM with SK-MEL; 600 nM with HeLa. In addition, the GI50 in the assay with MCF7 was 690 nM; in assay [1], 700 nM.
`O=C1C2=C(Nc3[nH]c(=O)[nH]c(=O)c3C2c2ccc3c(c2)OCCO3)c2ccccc21` (stereo unspecified): the 50% growth inhibitory concentration (GI50) with Jurkat stood at 6900 nM; in the assay on A549, 7800 nM; with HeLa it was 5400 nM; with MCF7, 8400 nM.
Regarding `O=C1c2ccccc2-c2nc3[nH]c(=O)[nH]c(=O)c3c(-c3ccc(Cl)cc3Cl)c21`, the GI50 in the assay with LoVo stood at 2900 nM; in the assay with PC-3, 2800 nM; in the assay with Jurkat it was 810 nM; with A549 it was 7800 nM; in the assay on SK-MEL, 3500 nM; in the assay with HeLa it was 890 nM. In addition, the concentration for 50% growth inhibition (GI50) in the assay on MCF7 was 7400 nM; in assay [1], 4200 nM.
For `COc1ccc(C2C3=C(Nc4[nH]c(=O)[nH]c(=O)c42)c2ccccc2C3=O)cc1` (stereo unspecified), the GI50 amounted to 2200 nM with LoVo; 3000 nM with PC-3; 870 nM in the assay on Jurkat; 9200 nM in the assay on A549; 4800 nM in the assay on SK-MEL; 6900 nM with HeLa. Moreover, the GI50 in the assay with MCF7 was 3600 nM; in assay [1] it was 4100 nM.
For the compound `O=C1c2ccccc2-c2nc3[nH]c(=O)[nH]c(=O)c3c(-c3ccc(F)cc3)c21`, the GI50 with LoVo was 3500 nM; in the assay on PC-3 it was 9000 nM; with Jurkat, 7400 nM; with A549 it was more than 10000 nM; in the assay with SK-MEL, 10000 nM; with HeLa, more than 10000 nM. Further, the GI50 in the assay on MCF7 is more than 10000 nM; in assay [1], 8700 nM.
On to `O=C1c2ccccc2-c2nc3[nH]c(=O)[nH]c(=O)c3c(-c3ccnc4ccccc34)c21`, for which the GI50 with Jurkat was 8200 nM; in the assay with A549 it was more than 10000 nM; in the assay on HeLa, 7600 nM; with MCF7, 9500 nM.
The corresponding values for `CC(C)c1ccc(C2C3=C(Nc4[nH]c(=O)[nH]c(=O)c42)c2ccccc2C3=O)cc1` (stereo unspecified) are 960 nM, more than 10000 nM, 5800 nM and 9100 nM.
For `Cc1ccc(C2C3=C(Nc4[nH]c(=O)[nH]c(=O)c42)c2ccccc2C3=O)cc1` (stereo unspecified) the same measures were 5600 nM, 5900 nM, 8600 nM and 7600 nM.
For `O=C1C2=C(Nc3[nH]c(=O)[nH]c(=O)c3C2c2ccc(Cl)c(Cl)c2)c2ccccc21` (stereo unspecified), the GI50 came to 460 nM in the assay on LoVo; 6200 nM with PC-3; 350 nM with Jurkat; 590 nM in the assay with A549; 500 nM in the assay on SK-MEL; 5800 nM with HeLa. The GI50 came to 800 nM in the assay with MCF7 and 420 nM in assay [1].
Consider `O=C1C2=C(Nc3[nH]c(=O)[nH]c(=O)c3C2c2ccc(Cl)cc2Cl)c2ccccc21` (stereo unspecified), for which the GI50 was determined as 1400 nM in the assay with LoVo; 2400 nM with PC-3; 760 nM with Jurkat; 7400 nM in the assay on A549; 3900 nM in the assay with SK-MEL; 950 nM with HeLa. Further, the GI50 in the assay with MCF7 is 7000 nM; in assay [1], 4200 nM.
For `O=C1c2ccccc2-c2nc3[nH]c(=O)[nH]c(=O)c3c(-c3ccc(C(F)(F)F)cc3)c21`, the GI50 worked out at 960 nM with Jurkat, 7800 nM in the assay on A549, 3800 nM in the assay on HeLa and 5600 nM in the assay on MCF7.
The corresponding values for `O=C1c2ccccc2-c2nc3[nH]c(=O)[nH]c(=O)c3c(-c3ccc(F)c(Br)c3)c21` are 980 nM, 2800 nM, 5600 nM and 5500 nM.
For `O=C1C2=C(Nc3[nH]c(=O)[nH]c(=O)c3C2c2ccc(C(F)(F)F)cc2)c2ccccc21` (stereo unspecified) the same measures were 2200 nM, 5200 nM, 5600 nM and 1500 nM.
On to `Cc1ccc(-c2c3c(nc4[nH]c(=O)[nH]c(=O)c24)-c2ccccc2C3=O)cc1`, for which the GI50 in the assay with Jurkat was 1100 nM; in the assay on A549 it was 5800 nM; in the assay on HeLa it was 6400 nM; in the assay on MCF7, 6400 nM.
Take `CC(C)c1ccc(-c2c3c(nc4[nH]c(=O)[nH]c(=O)c24)-c2ccccc2C3=O)cc1`: the GI50 in the assay on Jurkat was 490 nM; in the assay with A549 it was 8200 nM; with HeLa, 850 nM; with MCF7, 6900 nM.
Turning to `O=C1c2ccccc2-c2nc3[nH]c(=O)[nH]c(=O)c3c(-c3ccc4c(c3)OCCO4)c21`, the GI50 was determined as 5500 nM with Jurkat, 7500 nM with A549, 8800 nM in the assay with HeLa and 8500 nM with MCF7.
The corresponding values for `O=C1C2=C(Nc3[nH]c(=O)[nH]c(=O)c3C2c2ccc(OC(F)(F)F)cc2)c2ccccc21` (stereo unspecified) are 960 nM, 5700 nM, 5600 nM and 5800 nM.
